According to ChEMBL document CHEMBL1687814, “Testing nucleoside analogues as inhibitors of Bacillus anthracis spore germination in vitro and in macrophage cell culture” (Antimicrob Agents Chemother, 2010):
Calls of active or inactive are those of the source. The rule behind the calls is not given here.

Experiments:
[1] = system: Bacillus anthracis; assay: Inhibition of inosine/L-alanine-induced Bacillus anthracis Sterne 34F2 spore germination pretreated for 15 mins before inosine/L-alanine challenge; type: functional, organism-based
[2] = system: J774.A1; assay: Cytotoxicity against mouse J774A1 cells; type: cell-based
Outline: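 Uninfected J774A.1 macrophages, seeded at 8 × 10^5 cells/ml in serum-free DMEM, were given analogues at various final concentrations. Necrosis was assessed by 20 μM propidium iodide fluorescence at 617 nm, in parallel with the infected wells.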

[3] = system: Bacillus anthracis; assay: Antibacterial activity against Bacillus anthracis Sterne 34F2 infected in mouse J774A.1 cells assessed as protection against bacteria-induced cytotoxicity using propidium iodide staining after 3 hrs measured every hours for up to 7 hrs; type: functional, organism-based
[4] = Increase of Bacillus anthracis Sterne 34F2-induced cytotoxicity in mouse J774A.1 cells using propidium iodide staining measured after 5 hrs infection; type: cell-based; details: bacillus anthracis str. sterne
[5] = system: Bacillus anthracis; assay: Activation of Bacillus anthracis Sterne 34F2 spore germination after 1 hr; type: functional, organism-based
[6] = system: Bacillus anthracis; assay: Ratio of IC50 for inosine/L-alanine-induced Bacillus anthracis Sterne 34F2 spore germination to IC50 for Bacillus anthracis Sterne 34F2 infected in mouse J774A.1 cells assessed as protection against bacteria-induced cytotoxicity; type: functional
[7] = Bacillus anthracis, Sterne 34F2, read-out: IC50
[8] = Bacillus anthracis, Sterne 34F2, J774.A1, read-out: IC50

Compound	IC50 [1, 7] [µM]	Activity [2]	IC50 [3]	Activity [4]	IC50 [1]	Activity [5]	IC50 [3, 8] [µM]	Ratio IC50 [6]
OC[C@H]1O[C@@H](n2cnc3c(O)nc(O)nc32)[C@H](O)[C@@H]1O [XANTHOSINE]	7190	Non-toxic	Not Active					
CC(C)=CCNc1ncnc2c1ncn2[C@@H]1O[C@H](CO)[C@@H](O)[C@H]1O [RIBOPRINE]	360	Non-toxic	Not Active					
CN(Cc1ccccc1)c1ncnc2c1ncn2[C@@H]1O[C@H](CO)[C@@H](O)[C@H]1O	120	Non-toxic	Not Active	Toxic				
O=c1cc[nH]c(=S)[nH]1 [THIOURACIL]		Non-toxic	Not Active		Not Active	inactive		
Sc1ccccn1 [2-MERCAPTOPYRIDINE]		Non-toxic	Not Active		Not Active	inactive		
OC[C@H]1O[C@@H](n2cnc3c(S)ncnc32)[C@H](O)[C@@H]1O [THIOINOSINE]		Non-toxic			Not Active		40	
CNc1ncnc2c1ncn2[C@@H]1O[C@H](CO)[C@@H](O)[C@H]1O	190	Non-toxic	Not Active					
OC[C@H]1O[C@@H](n2cnc3c(O)ncnc32)[C@H](O)[C@@H]1O [INOSINE]		Non-toxic						
Nc1nc(=O)[nH]c2c1ncn2[C@@H]1O[C@H](CO)[C@@H](O)[C@H]1O [ISOGUANOSINE]		Non-toxic	Not Active		Not Active			
Nc1ncnc2c1ccn2[C@@H]1O[C@H](CO)[C@@H](O)[C@H]1O [TUBERCIDIN]		Non-toxic	Not Active		Not Active			
c1ccc(CNc2ncnc3nc[nH]c23)cc1 [6-BENZYLAMINOPURINE]	1550	Non-toxic	Not Active					
C[n+]1cn([C@@H]2O[C@H](CO)[C@@H](O)[C@H]2O)c2nc[nH]c(=O)c21		Non-toxic	Not Active		Not Active			
Sc1nc2ccccc2[nH]1 [2-MERCAPTOBENZIMIDAZOLE]		Non-toxic	Not Active		Not Active			
Sc1ncccn1 [2-MERCAPTOPYRIMIDINE]		Non-toxic	Not Active		Not Active	inactive		
Nc1cc(S)nc(N)n1		Non-toxic	Not Active		Not Active	inactive		
N#Cc1ncnc2nc[nH]c12		Non-toxic	Not Active		Not Active			
COc1nc(N)nc2c1ncn2[C@@H]1O[C@H](CO)[C@@H](O)[C@H]1O	350	Non-toxic	Not Active					
Sc1ccncc1 [4-MERCAPTOPYRIDINE]		Non-toxic	Not Active		Not Active	inactive		
Nc1nc2c(ncn2[C@@H]2O[C@H](CO)[C@@H](O)[C@H]2O)c(=O)[nH]1 [GUANOSINE]		Non-toxic	Not Active		Not Active			
OC[C@H]1O[C@@H](n2cnc3cncnc32)[C@H](O)[C@@H]1O [NEBULARINE]		Non-toxic	Not Active		Not Active			
CSc1ncnc2c1ncn2[C@@H]1O[C@H](CO)[C@@H](O)[C@H]1O	320	Non-toxic	Not Active					
CCCN(CCC)c1ncnc2c1ncn2[C@@H]1O[C@H](CO)[C@@H](O)[C@H]1O	760	Non-toxic	Not Active					
CN(C)c1ncnc2c1ncn2[C@@H]1O[C@H](CO)[C@@H](O)[C@H]1O		Non-toxic	Not Active		Not Active			

Compound	IC50 [1, 7] [µM]	Activity [2]	IC50 [3]	Activity [4]	IC50 [1]	Activity [5]	IC50 [3, 8] [µM]	Ratio IC50 [6]
Nc1nc2c(nc(O)n2[C@@H]2O[C@H](CO)[C@@H](O)[C@H]2O)c(=O)[nH]1 [8-HYDROXYGUANOSINE]		Non-toxic	Not Active	Toxic	Not Active			
C[C@@H](N)C(=O)O [D-ALANINE]	20	Non-toxic					20	
CCOC(=O)C1CCCN(c2ncnc3c2ncn3[C@@H]2O[C@H](CO)[C@@H](O)[C@H]2O)C1 (stereo partly drawn)	700	Non-toxic	Not Active					
Sc1ncnc2nc[nH]c12 [MERCAPTOPURINE ANHYDROUS]		Non-toxic			Not Active		400	
Nc1nc2c(ncn2COC(CO)CO)c(=O)[nH]1 [GANCICLOVIR]		Non-toxic	Not Active		Not Active			
Nc1nc2c(ncn2[C@@H]2O[C@H](CO)[C@@H](O)[C@H]2O)c(=S)[nH]1 [THIOGUANOSINE]	1000	Non-toxic					4	300
Nc1ncnc2c1ncn2[C@@H]1O[C@H](CO)[C@@H](O)[C@H]1O [ADENOSINE]		Non-toxic	Not Active		Not Active			
OC[C@H]1O[C@@H](n2cnc3c(N4CCCCC4)ncnc32)[C@H](O)[C@@H]1O	1090	Non-toxic	Not Active					
Nc1ncnc2c1nc(N)n2[C@@H]1O[C@H](CO)[C@@H](O)[C@H]1O		Non-toxic	Not Active		Not Active	inactive		
Nc1ncc2ncn([C@@H]3O[C@H](CO)[C@@H](O)[C@H]3O)c2n1	380	Non-toxic	Not Active					
Nc1nc2nc[nH]c2c(=S)[nH]1 [THIOGUANINE]		Non-toxic			Not Active		2	
Nc1nc(Cl)c2nc[nH]c2n1 [6-CHLOROGUANINE]		Non-toxic			Not Active		200	
CSc1nc2ccccc2[nH]1		Non-toxic	Not Active		Not Active			
O=C(Nc1ncnc2c1ncn2[C@@H]1O[C@H](CO)[C@@H](O)[C@H]1O)c1ccccc1	1140	Non-toxic	Not Active	Toxic				
Nc1nc(N)c2ncn([C@@H]3O[C@H](CO)[C@@H](O)[C@H]3O)c2n1	700	Non-toxic	Not Active					
OC[C@H]1O[C@@H](n2cnc3c(SCc4ccccc4)ncnc32)[C@H](O)[C@@H]1O [6-BENZYLTHIOINOSINE]	50	Non-toxic					1040	
CC(=O)N1CCN(c2ncnc3c2ncn3[C@@H]2O[C@H](CO)[C@@H](O)[C@H]2O)CC1	50	Non-toxic	Not Active					
O=c1ncnc2n([C@H]3O[C@@H](CO)[C@H](O)[C@@H]3O)[nH]cc1-2 [ALLOPURINOL RIBOSIDE]		Non-toxic			Not Active		650	
Oc1ncnc2[nH]ncc12 [ALLOPURINOL]		Non-toxic	Not Active		Not Active			
Nc1nc(Cl)c2ncn([C@@H]3O[C@H](CO)[C@@H](O)[C@H]3O)c2n1	890	Non-toxic					190	
CCN(CC)c1ncnc2c1ncn2[C@@H]1O[C@H](CO)[C@@H](O)[C@H]1O	310	Non-toxic	Not Active					
OC[C@H]1O[C@@H](n2cnc3c(Cl)ncnc32)[C@H](O)[C@@H]1O		Non-toxic	Not Active		Not Active			
